Results: ChEMBL document CHEMBL4725393, “Prodrug Strategies to Improve the Solubility of the HCV NS5A Inhibitor Pibrentasvir (ABT-530)” (J Med Chem, 2020)
Values after ≈ are worked out from the molar mass of the structure shown.

Legend:
[1] = Cmax in CD1 mouse assessed as pibrentasvir1 level at 6 mg/kg, po measured up to 24 hrs; assay type: ADME, organism-based; parameters: route oral, dose 6 mg/kg, time <=24; settings: in vivo
How it was run: (§1)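 CD-1 mice with free access to food and water received an oral gavage of prodrug or PIB at 10 mL/kg in 0.2% HPMC. The dose was adjusted for prodrug MW to equal 6 mg/kg PIB. K2EDTA blood was drawn at 0.25, 0.5, 1, 3, 6, 9, 12 and 24 h. Plasma was spun at 3200 x g for 5 min at ~4°C and stored below -15°C. PIB and prodrug were measured; AUC in ng·h/mL, Cmax in ng/mL.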

[2] = Equilibrium solubility of compound at pH 7.4 incubated for 24 to 48 hrs by HPLC analysis; assay type: physicochemical; settings: buffer, time 24-48 hrs
How it was run: (§2)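 For equilibrium solubility, excess solid was added to 3–4 mL of medium, in triplicate. Suspension pH was read after equilibration. Solids were removed by centrifugation at 4000 rpm at 25 °C, and the supernatant was passed through a 0.45 µm filter, discarding the first 2 mL. The filtrate was quantified by HPLC against standard curves.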

[3] = Solubility in FeSSIF at pH 5; assay type: physicochemical; how it was run: as §2
[4] = Equilibrium solubility of compound at pH 1 incubated for 24 to 48 hrs by HPLC analysis; assay type: physicochemical; settings: buffer, time 24-48 hrs; how it was run: as §2
[5] = Stability of compound at pH 1 assessed as prodrug remaining level at 125 ug/ml incubated for 24 hrs by HPLC analysis; assay type: physicochemical; settings: buffer, pH 1, 24 h, at 125 µg/mL
How it was run: (§3)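 A DMSO stock of about 1.25 mg/mL was diluted into 0.1 N HCl (pH 1) or 50 mM phosphate buffer (pH 7.4), giving final concentrations of ~125 µg/mL prodrug and 10% DMSO. The solution was filtered and held at 37 °C in the HPLC autosampler, with injections at several times over 24 h. Percent remaining was calculated from prodrug peak area relative to t0.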

[6] = Stability of compound at pH 7.4 assessed as prodrug remaining level at 125 ug/ml incubated for 24 hrs by HPLC analysis; assay type: physicochemical; settings: buffer, pH 7.4, 24 h, at 125 µg/mL; how it was run: as §3
[7] = Cmax in beagle dog assessed as pibrentasvir1 level at 40 mg, po measured up to 24 hrs; assay type: ADME, organism-based, Canis lupus familiaris; parameters: route oral, dose 40 mg, time <=24; settings: in vivo
How it was run: (§4)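 The dose equalled 40 mg PIB after adjustment for prodrug MW. Food was returned at 12 h. K2EDTA plasma was sampled at 0.25–24 h. Cmax is in ng/mL and AUC in ng·h/mL.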

[8] = AUC in beagle dog assessed as pibrentasvir1 level at 40 mg, po measured up to 24 hrs; assay type: ADME, organism-based, Canis lupus familiaris; parameters: route oral, dose 40 mg, time <=24; settings: in vivo; how it was run: as §4
[9] = AUC in CD1 mouse assessed as pibrentasvir1 level at 6 mg/kg, po measured up to 24 hrs; assay type: ADME, organism-based; parameters: route oral, dose 6 mg/kg, time <=24; settings: in vivo; how it was run: as §1
[10] = Half life of compound at pH 7.4 at 125 ug/ml at 37 degC by HPLC analysis; assay type: physicochemical; settings: dose 125 µg/ml
[11] = AUC in cynomolgus monkey at 2 mg/kg, po measured up to 12 hrs; assay type: ADME, organism-based, Macaca fascicularis; parameters: route oral, dose 2 mg/kg, time <=12; settings: in vivo
How it was run: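 Female cynomolgus monkeys were fasted overnight and dosed by gastric intubation with a suspension in 0.5% HPMC at 0.5 mL/kg. The dose was MW-adjusted to 2 mg/kg PIB equivalent, and food was returned at 4 h. Plasma was collected at intervals up to 12 h and assayed for PIB and prodrug to give AUC in ng·h/mL.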

[12] = Cmax in CD1 mouse assessed as pibrentasvir1 level at 3 mg/kg, po measured up to 24 hrs; assay type: ADME, organism-based; parameters: route oral, dose 3 mg/kg, time <=24; settings: in vivo
How it was run: (§5)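 CD-1 mice, fed ad libitum, were dosed orally at a prodrug-MW-adjusted dose equal to 3 mg/kg PIB, as a solution or suspension. Serial K2EDTA blood samples were taken from 0.25 to 24 h. Plasma was separated by centrifugation and kept frozen. PIB and prodrug levels were reported as Cmax (ng/mL) and AUC (ng·h/mL).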

[13] = AUC in CD1 mouse assessed as pibrentasvir1 level at 3 mg/kg, po measured up to 24 hrs; assay type: ADME, organism-based; parameters: route oral, dose 3 mg/kg, time <=24; settings: in vivo; how it was run: as §5

| SMILES | Cmax [1] | solubility thermodynamic [2] | solubility [3] | solubility thermodynamic [4] | Stabilty [5] | Stabilty [6] | Cmax [7] | AUC [8] | AUC [9] | half-life at 125 ug/ml [10] | AUC at 12 h [11] | Cmax [12] | AUC [13] |
| --- | --- | --- | --- | --- | --- | --- | --- | --- | --- | --- | --- | --- | --- |
| COC(=O)N[C@H](C(=O)N1CCC[C@H]1c1nc2cc(F)c([C@H]3CC[C@H](c4cc5nc([C@@H]6CCCN6C(=O)[C@@H](NC(=O)OC)[C@@H](C)OC)n(COC(=O)CC(C)(C)c6c(C)cc(C)cc6OP(=O)(O)O)c5cc4F)N3c3cc(F)c(N4CCC(c5ccc(F)cc5)CC4)c(F)c3)cc2[nH]1)[C@@H](C)OC | 1210 ng/mL | 0.5 µg/mL (≈ 0.35 µM) | 794 µg/mL (≈ 556 µM) | 572 µg/mL (≈ 401 µM) | 87% | 100% | 249 ng/mL | 3210 ng·h/mL | 20600 ng·h/mL | > 72 h | 240 ng·h/mL |  |  |
| COC(=O)N[C@H](C(=O)N1CCC[C@H]1c1nc2cc(F)c([C@H]3CC[C@H](c4cc5nc([C@@H]6CCCN6C(=O)[C@@H](NC(=O)OC)[C@@H](C)OC)n(COC(=O)N(C)c6ncccc6COP(=O)(O)O)c5cc4F)N3c3cc(F)c(N4CCC(c5ccc(F)cc5)CC4)c(F)c3)cc2[nH]1)[C@@H](C)OC | 380 ng/mL | > 1000 µg/mL | > 1000 µg/mL | > 1000 µg/mL | 92% | 92% | 297 ng/mL | 3020 ng·h/mL | 6490 ng·h/mL |  |  |  |  |
| COC(=O)N[C@H](C(=O)N1CCC[C@H]1c1nc2cc([C@H]3CC[C@H](c4cc5nc([C@@H]6CCCN6C(=O)[C@@H](NC(=O)OC)[C@@H](C)OC)n(COP(=O)(O)O)c5cc4F)N3c3cc(F)c(N4CCC(c5ccc(F)cc5)CC4)c(F)c3)c(F)cc2n1COP(=O)(O)O)[C@@H](C)OC |  | 123 µg/mL (≈ 92.1 µM) |  | 135 µg/mL (≈ 101 µM) | 100% |  | 40 ng/mL | 355 ng·h/mL |  |  |  | 396 ng/mL | 6070 ng·h/mL |
| COC(=O)N[C@H](C(=O)N1CCC[C@H]1c1nc2cc(F)c([C@H]3CC[C@H](c4cc5nc([C@@H]6CCCN6C(=O)[C@@H](NC(=O)OC)[C@@H](C)OC)n(COC(=O)Cc6ccccc6OP(=O)(O)O)c5cc4F)N3c3cc(F)c(N4CCC(c5ccc(F)cc5)CC4)c(F)c3)cc2[nH]1)[C@@H](C)OC | 584 ng/mL | < 0.2 µg/mL | > 1000 µg/mL | 2 µg/mL (≈ 1.47 µM) | 15% | 28% | 288 ng/mL | 2940 ng·h/mL | 9560 ng·h/mL |  |  |  |  |
| COC(=O)N[C@H](C(=O)N1CCC[C@H]1c1nc2cc(F)c([C@H]3CC[C@H](c4cc5c(cc4F)nc([C@@H]4CCCN4C(=O)[C@@H](NC(=O)OC)[C@@H](C)OC)n5COP(=O)(O)O)N3c3cc(F)c(N4CCC(c5ccc(F)cc5)CC4)c(F)c3)cc2n1COP(=O)(O)O)[C@@H](C)OC |  | > 1000 µg/mL |  | 567 µg/mL (≈ 425 µM) |  |  | 66 ng/mL | 611 ng·h/mL |  |  |  | 20 ng/mL | 353 ng·h/mL |
| COC(=O)N[C@H](C(=O)N1CCC[C@H]1c1nc2cc(F)c([C@H]3CC[C@H](c4cc5nc([C@@H]6CCCN6C(=O)[C@@H](NC(=O)OC)[C@@H](C)OC)n(COC(=O)c6ccccc6COP(=O)(O)O)c5cc4F)N3c3cc(F)c(N4CCC(c5ccc(F)cc5)CC4)c(F)c3)cc2[nH]1)[C@@H](C)OC | 622 ng/mL | < 0.2 µg/mL | > 1000 µg/mL | 99 µg/mL (≈ 72.9 µM) | 99% | 89% | 115 ng/mL | 1150 ng·h/mL | 10700 ng·h/mL |  |  |  |  |
| COC(=O)N[C@H](C(=O)N1CCC[C@H]1c1nc2cc(F)c([C@H]3CC[C@H](c4cc5nc([C@@H]6CCCN6C(=O)[C@@H](NC(=O)OC)[C@@H](C)OC)n(COC(=O)[C@@H](NC(=O)OCOP(=O)(O)O)C(C)C)c5cc4F)N3c3cc(F)c(N4CCC(c5ccc(F)cc5)CC4)c(F)c3)cc2[nH]1)[C@@H](C)OC | 498 ng/mL | < 0.1 µg/mL | > 1000 µg/mL | 114 µg/mL (≈ 81.6 µM) | 95% | 38% | 16 ng/mL | 122 ng·h/mL | 8840 ng·h/mL |  |  |  |  |
| COC(=O)N[C@H](C(=O)N1CCC[C@H]1c1nc2cc(F)c([C@H]3CC[C@H](c4cc5nc([C@@H]6CCCN6C(=O)[C@@H](NC(=O)OC)[C@@H](C)OC)n(COC(=O)[C@@H](NC(=O)COP(=O)(O)O)C(C)C)c5cc4F)N3c3cc(F)c(N4CCC(c5ccc(F)cc5)CC4)c(F)c3)cc2[nH]1)[C@@H](C)OC |  | 0.7 µg/mL (≈ 0.507 µM) |  | 186 µg/mL (≈ 135 µM) | 97% | 31% | 112 ng/mL | 1210 ng·h/mL |  | < 24 h |  | 216 ng/mL | 3710 ng·h/mL |
| COC(=O)N[C@H](C(=O)N1CCC[C@H]1c1nc2cc(F)c([C@H]3CC[C@H](c4cc5c(cc4F)nc([C@@H]4CCCN4C(=O)[C@@H](NC(=O)OC)[C@@H](C)OC)n5COC(=O)[C@@H](NC(=O)OCOP(=O)(O)O)C(C)C)N3c3cc(F)c(N4CCC(c5ccc(F)cc5)CC4)c(F)c3)cc2[nH]1)[C@@H](C)OC | 513 ng/mL | > 1000 µg/mL | > 1000 µg/mL | 271 µg/mL (≈ 194 µM) | 95% | 28% |  |  | 8930 ng·h/mL | < 24 h |  |  |  |
| COC(=O)N[C@H](C(=O)N1CCC[C@H]1c1nc2cc(F)c([C@H]3CC[C@H](c4cc5nc([C@@H]6CCCN6C(=O)[C@@H](NC(=O)OC)[C@@H](C)OC)n(COC(=O)CCCOP(=O)(O)O)c5cc4F)N3c3cc(F)c(N4CCC(c5ccc(F)cc5)CC4)c(F)c3)cc2[nH]1)[C@@H](C)OC | 336 ng/mL | 49 µg/mL (≈ 37.4 µM) | > 1000 µg/mL | 146 µg/mL (≈ 112 µM) | 82% | 76% | 462 ng/mL | 4510 ng·h/mL | 5570 ng·h/mL |  |  |  |  |
| COC(=O)N[C@H](C(=O)N1CCC[C@H]1c1nc2cc([C@H]3CC[C@H](c4cc5c(cc4F)nc([C@@H]4CCCN4C(=O)[C@@H](NC(=O)OC)[C@@H](C)OC)n5COP(=O)(O)O)N3c3cc(F)c(N4CCC(c5ccc(F)cc5)CC4)c(F)c3)c(F)cc2n1COP(=O)(O)O)[C@@H](C)OC |  | > 1000 µg/mL |  | > 1000 µg/mL |  |  | 275 ng/mL | 2580 ng·h/mL |  |  |  | 28 ng/mL | 477 ng·h/mL |
